Assay results of several laboratories.
Compare with care: the assays were run in different laboratories. Converted amounts (≈) assume the structure as drawn.
Organism: Pseudomonas aeruginosa
Observed: microbial growth

`CCCCCCCCCCCC(=O)OC[C@H]1O[C@@H](n2cc(C)c(=O)[nH]c2=O)C[C@@H]1O` gave an MIC of 8 mg/L (≈ 18.8 µM) (broth dilution).
With `COC(=O)c1cc(-c2cccc(NC(=O)Nc3cc(OC)ccc3OC)c2)on1` the MIC was over 64 mg/L (broth dilution; ATCC27853).
For `Oc1cc(Cl)ccc1Oc1ccc(Cl)cc1Cl`, the MIC was over 25 mg/L.
`Cc1cc(/C=C2\Sc3ccccc3N2CCCN2CCCCC2)c2ccccc2[n+]1C.[I-]` gave an MIC of 64 mg/L (broth dilution; ATCCBAA2108; drug-resistant strain).
The MIC of `COC(=O)c1cc(-c2cccc(NC(=S)Nc3ccc(OC)cc3)c2)on1` is reported as over 64 mg/L (broth dilution; ATCC27853).
With `C[n+]1c(/C=C/c2ccc(O)cc2)cc(/C=C2\Sc3ccccc3N2CCCN2CCOCC2)c2ccccc21.[I-]` the MIC was over 64 mg/L (broth dilution; ATCCBAA2108; drug-resistant strain).
`COC(=O)c1cc(-c2cccc(NC(=O)Nc3ccc(F)cc3F)c2)on1` gave an MIC of over 64 mg/L (broth dilution; ATCC27853).
With `CN[C@H](CC(C)C)C(=O)N[C@H]1C(=O)N[C@@H](CC(N)=O)C(=O)N[C@H]2C(=O)N[C@H]3C(=O)N[C@H](C(=O)N[C@H](C(=O)O)c4cc(O)cc(O)c4-c4cc3ccc4O)[C@H](O)c3ccc(c(Cl)c3)Oc3cc2cc(c3O[C@@H]2O[C@H](CO)[C@@H](O)[C@H](O)[C@H]2O[C@H]2C[C@](C)(N)[C@H](O)[C@H](C)O2)Oc2ccc(cc2Cl)[C@H]1O` the MIC was over 64 mg/L (broth dilution; ATCCBAA2108; drug-resistant strain).
`C[C@@H](O)[C@H]1C(=O)N2C(C(=O)O)=C(S[C@@H]3CN[C@H](C(=O)N(C)C)C3)[C@H](C)[C@H]12` has an MIC of 2 mg/L (≈ 5.22 µM).
For `CCCCCCC#Cc1cncc(-c2nnc(Sc3ccc([N+](=O)[O-])cc3[N+](=O)[O-])n2C)c1`, the MIC was at least 20 mg/L.
The MIC of `CO[C@H]1/C=C/O[C@@]2(C)Oc3c(C)c(O)c4c(O)c(c(/C=N/N5CCN(C)CC5)c(O)c4c3C2=O)NC(=O)/C(C)=C\C=C\[C@H](C)[C@H](O)[C@@H](C)[C@@H](O)[C@@H](C)[C@H](OC(C)=O)[C@@H]1C` is reported as over 64 mg/L (broth dilution; ATCCBAA2108; drug-resistant strain).
`CCCCCCNC(=S)Nc1cccc(-c2cc(C(=O)OC)no2)c1` has an MIC of over 64 mg/L (broth dilution; ATCC27853).
With `C[C@H]1COCCN1c1nc(NCc2cccnc2C(F)(F)F)c2cccnc2n1` the MIC was 64 mg/L (≈ 158 µM) (broth dilution; NCTC13437).
`COC(=O)c1cc(-c2cccc(NC(=O)Nc3ccccc3F)c2)on1` gave an MIC of over 64 mg/L (broth dilution; ATCC27853).
The MIC of `CC1(C)S[C@@H]2[C@H](NC(=O)[C@H](N)c3ccccc3)C(=O)N2[C@H]1C(=O)O` is reported as over 64 mg/L (broth dilution; ATCCBAA2108; drug-resistant strain).
The MIC of `CC1(C)SC2C(NC(=O)C(NC(=O)C3=C(O)C(Cc4ccc([N+](=O)[O-])cc4)NC3=O)c3ccccc3)C(=O)N2C1C(=O)O` (stereo not shown) is reported as 50 mg/L (≈ 82 µM).
